Active and inactive are the calls of the source. The rule behind the calls is not given here.
Columns and labels:
[1] = target: T1, Ephrin type-B receptor 4 (Homo sapiens) (UniProt P54760); assay: Inhibition of EphB4 at 30 uM in presence of 30 uM ATP
T1 sequence (whole entry): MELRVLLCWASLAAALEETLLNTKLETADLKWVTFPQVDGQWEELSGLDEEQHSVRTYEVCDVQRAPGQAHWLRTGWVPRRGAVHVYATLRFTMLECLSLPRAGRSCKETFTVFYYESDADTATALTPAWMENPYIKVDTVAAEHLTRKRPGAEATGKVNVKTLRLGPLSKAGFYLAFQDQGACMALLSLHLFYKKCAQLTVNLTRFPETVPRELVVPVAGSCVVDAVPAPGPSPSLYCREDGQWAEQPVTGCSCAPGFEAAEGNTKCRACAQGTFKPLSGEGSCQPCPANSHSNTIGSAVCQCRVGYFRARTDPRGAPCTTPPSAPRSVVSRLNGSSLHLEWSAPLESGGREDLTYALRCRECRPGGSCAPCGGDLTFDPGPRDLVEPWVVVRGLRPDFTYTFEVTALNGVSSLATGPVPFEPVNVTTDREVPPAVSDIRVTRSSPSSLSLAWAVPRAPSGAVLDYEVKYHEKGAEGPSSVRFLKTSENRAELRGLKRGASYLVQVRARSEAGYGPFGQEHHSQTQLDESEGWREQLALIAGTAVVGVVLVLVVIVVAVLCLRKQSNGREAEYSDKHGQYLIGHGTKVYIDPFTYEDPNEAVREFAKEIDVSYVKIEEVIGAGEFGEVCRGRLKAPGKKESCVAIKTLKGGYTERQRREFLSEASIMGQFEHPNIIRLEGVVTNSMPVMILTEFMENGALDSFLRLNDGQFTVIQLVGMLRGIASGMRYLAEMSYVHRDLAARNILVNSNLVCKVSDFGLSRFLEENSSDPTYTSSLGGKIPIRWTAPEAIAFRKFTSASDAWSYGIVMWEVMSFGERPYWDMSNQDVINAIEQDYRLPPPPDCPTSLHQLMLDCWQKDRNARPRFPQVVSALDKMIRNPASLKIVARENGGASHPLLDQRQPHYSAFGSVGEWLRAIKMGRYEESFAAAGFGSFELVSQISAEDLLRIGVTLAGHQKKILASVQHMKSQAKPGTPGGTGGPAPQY
Outline: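 EphB4 kinase, FRET enzymatic assay run in house with a commercial EphB4 assay kit. ATP at 30 μM, compound at 30 μM. Read-out is percent inhibition at that single concentration.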

[2] = target: T2, Ephrin type-B receptor 4 (Homo sapiens, UniProt P54760); assay: Inhibition of EphB4 in presence of 1 uM radiolabeled ATP
T2 sequence (P54760 whole entry): T1 sequence (whole entry)
Outline: (§1)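 Radiometric enzymatic assay run by a contract lab (Reaction Biology) on the recombinant catalytic domain of each kinase, with radiolabeled ATP at 1 μM. IC50 taken from a 10-dose response.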

[3] = target: T2, Ephrin type-B receptor 4; assay: Inhibition of EphB4 by FRET assay in presence of 30 uM ATP
Outline: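 In-house FRET enzymatic assay of EphB4 using a commercial EphB4 kit, ATP 30 μM. IC50 derived from concentration-response.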

[4] = target: Epidermal growth factor receptor (Homo sapiens, UniProt P00533); assay: Inhibition of recombinant EGFR catalytic domain in presence of 1 uM radiolabeled ATP; outline: as §1
Chain of Epidermal growth factor receptor (P00533 whole entry, the tested form may be a part): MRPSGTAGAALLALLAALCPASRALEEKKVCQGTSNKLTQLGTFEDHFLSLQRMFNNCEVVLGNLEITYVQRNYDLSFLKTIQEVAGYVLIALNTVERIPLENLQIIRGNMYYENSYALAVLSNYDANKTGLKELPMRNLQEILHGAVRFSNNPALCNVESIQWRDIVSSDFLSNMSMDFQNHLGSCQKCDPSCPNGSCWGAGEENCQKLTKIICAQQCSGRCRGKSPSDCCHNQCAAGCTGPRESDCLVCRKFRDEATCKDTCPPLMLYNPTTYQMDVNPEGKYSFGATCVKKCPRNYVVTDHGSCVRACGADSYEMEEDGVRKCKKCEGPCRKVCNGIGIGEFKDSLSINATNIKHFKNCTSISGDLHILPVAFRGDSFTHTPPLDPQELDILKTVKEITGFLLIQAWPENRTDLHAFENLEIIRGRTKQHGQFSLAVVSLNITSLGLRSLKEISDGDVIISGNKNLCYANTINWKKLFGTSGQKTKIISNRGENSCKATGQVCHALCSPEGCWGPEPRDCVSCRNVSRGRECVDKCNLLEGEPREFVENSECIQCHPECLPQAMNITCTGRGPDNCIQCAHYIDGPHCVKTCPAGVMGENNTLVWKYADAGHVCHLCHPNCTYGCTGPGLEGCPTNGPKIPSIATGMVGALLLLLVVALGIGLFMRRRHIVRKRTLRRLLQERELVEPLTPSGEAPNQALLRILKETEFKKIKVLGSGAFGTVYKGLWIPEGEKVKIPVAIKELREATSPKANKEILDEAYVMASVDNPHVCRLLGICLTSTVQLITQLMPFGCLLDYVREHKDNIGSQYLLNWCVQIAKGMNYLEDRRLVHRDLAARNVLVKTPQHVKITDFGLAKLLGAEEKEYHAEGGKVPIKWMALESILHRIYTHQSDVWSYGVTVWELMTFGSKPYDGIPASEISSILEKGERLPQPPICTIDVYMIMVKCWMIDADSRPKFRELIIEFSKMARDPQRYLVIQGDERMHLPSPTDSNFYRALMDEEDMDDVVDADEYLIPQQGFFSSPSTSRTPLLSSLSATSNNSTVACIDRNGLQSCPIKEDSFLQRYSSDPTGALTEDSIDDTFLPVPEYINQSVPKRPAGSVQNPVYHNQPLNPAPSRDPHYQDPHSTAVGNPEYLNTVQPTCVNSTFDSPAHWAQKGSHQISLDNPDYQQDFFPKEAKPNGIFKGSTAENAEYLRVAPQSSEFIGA

[5] = target: Proto-oncogene tyrosine-protein kinase Src (Homo sapiens, UniProt P12931); assay: Inhibition of recombinant Src catalytic domain in presence of 1 uM radiolabeled ATP; outline: as §1
Chain of Proto-oncogene tyrosine-protein kinase Src (P12931 2-536 limits assumed): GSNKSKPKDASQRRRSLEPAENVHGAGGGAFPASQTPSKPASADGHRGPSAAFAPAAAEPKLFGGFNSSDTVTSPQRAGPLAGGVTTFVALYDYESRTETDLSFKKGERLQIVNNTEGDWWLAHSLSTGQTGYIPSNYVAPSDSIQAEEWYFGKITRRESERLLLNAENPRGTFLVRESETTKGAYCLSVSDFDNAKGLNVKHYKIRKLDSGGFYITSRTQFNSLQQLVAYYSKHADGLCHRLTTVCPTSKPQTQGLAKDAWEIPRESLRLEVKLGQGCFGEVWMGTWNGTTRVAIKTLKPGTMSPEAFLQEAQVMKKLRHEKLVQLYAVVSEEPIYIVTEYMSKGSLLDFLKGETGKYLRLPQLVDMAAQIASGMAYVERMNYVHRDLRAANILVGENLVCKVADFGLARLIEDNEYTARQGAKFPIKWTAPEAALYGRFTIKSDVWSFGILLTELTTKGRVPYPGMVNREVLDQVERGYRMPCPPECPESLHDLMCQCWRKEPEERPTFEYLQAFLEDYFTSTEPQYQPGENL

[6] = target: T2, Ephrin type-B receptor 4; assay: Inhibition of human full length EphB4 expressed in MEF cells assessed as inhibition of human ephrin B2/FC chimera-stimulated receptor autophosphorylation; format: cell-based
Outline: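 Cellular EphB4 phosphorylation assay run by a contract lab (ProQinase) in murine embryonal fibroblasts (MEF) expressing exogenous full-length human EphB4. Cells were stimulated 2 h with human Ephrin-B2/Fc chimera to induce receptor tyrosine autophosphorylation. Read-out is inhibition of that autophosphorylation.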

[7] = target: Tyrosine-protein kinase Lck (Homo sapiens, UniProt P06239); assay: Inhibition of recombinant Lck catalytic domain in presence of 1 uM radiolabeled ATP; outline: as §1
Chain of Tyrosine-protein kinase Lck (P06239 whole entry, the tested form may be a part): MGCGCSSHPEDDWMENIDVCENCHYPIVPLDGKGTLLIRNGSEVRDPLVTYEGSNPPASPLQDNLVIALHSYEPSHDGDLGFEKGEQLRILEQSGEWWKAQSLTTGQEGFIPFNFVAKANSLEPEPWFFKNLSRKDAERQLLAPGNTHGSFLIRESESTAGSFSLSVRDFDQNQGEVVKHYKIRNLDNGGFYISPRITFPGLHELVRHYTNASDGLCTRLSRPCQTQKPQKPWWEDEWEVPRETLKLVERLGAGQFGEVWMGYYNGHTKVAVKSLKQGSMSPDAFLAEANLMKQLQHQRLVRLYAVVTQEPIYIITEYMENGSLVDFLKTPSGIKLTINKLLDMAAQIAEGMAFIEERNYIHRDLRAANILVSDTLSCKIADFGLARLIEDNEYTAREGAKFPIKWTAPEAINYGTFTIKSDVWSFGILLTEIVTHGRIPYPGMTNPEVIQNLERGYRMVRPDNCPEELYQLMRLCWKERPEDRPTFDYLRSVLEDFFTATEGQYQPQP

[8] = target: Insulin-like growth factor 1 receptor (Homo sapiens) (UniProt P08069); assay: Inhibition of recombinant IGF1R catalytic domain in presence of 1 uM radiolabeled ATP; outline: as §1
Chain of Insulin-like growth factor 1 receptor (Homo sapiens) (P08069 31-736 limits assumed): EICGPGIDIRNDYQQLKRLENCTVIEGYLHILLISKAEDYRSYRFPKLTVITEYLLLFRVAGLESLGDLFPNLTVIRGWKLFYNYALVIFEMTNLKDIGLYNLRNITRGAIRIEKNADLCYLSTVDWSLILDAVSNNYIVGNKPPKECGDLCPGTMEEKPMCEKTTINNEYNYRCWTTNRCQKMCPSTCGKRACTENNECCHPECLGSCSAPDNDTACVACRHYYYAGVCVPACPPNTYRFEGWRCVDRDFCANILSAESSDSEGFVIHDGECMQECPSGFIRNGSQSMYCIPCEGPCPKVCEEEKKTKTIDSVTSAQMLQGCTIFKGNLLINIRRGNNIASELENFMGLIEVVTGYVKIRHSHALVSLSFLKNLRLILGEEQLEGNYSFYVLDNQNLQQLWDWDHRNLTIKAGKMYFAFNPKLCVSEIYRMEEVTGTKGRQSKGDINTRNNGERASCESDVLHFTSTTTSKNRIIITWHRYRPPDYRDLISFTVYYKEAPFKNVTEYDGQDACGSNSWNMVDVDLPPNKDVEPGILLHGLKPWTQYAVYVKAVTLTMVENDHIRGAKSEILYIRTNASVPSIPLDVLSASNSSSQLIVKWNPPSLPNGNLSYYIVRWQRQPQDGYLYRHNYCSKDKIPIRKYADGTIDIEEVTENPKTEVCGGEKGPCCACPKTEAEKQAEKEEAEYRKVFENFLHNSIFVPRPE
Chain of Insulin-like growth factor 1 receptor (Homo sapiens) (P08069 741-1367 limits assumed): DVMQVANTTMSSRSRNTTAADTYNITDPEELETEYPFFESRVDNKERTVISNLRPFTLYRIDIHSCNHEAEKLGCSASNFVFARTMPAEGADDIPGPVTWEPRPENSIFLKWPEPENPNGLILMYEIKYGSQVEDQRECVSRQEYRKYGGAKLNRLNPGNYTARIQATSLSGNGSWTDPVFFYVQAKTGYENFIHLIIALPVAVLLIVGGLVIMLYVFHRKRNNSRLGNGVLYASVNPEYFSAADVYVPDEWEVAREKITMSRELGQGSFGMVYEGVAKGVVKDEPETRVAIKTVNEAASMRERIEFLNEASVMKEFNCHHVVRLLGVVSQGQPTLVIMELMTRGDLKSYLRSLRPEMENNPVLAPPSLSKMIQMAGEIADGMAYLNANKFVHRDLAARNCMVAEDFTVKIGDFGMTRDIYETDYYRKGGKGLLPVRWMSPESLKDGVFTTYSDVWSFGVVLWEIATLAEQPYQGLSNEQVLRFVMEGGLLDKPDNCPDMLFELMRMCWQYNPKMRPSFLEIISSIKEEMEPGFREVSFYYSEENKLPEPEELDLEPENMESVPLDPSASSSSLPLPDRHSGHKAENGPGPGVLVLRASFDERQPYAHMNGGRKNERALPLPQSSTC

[9] = target: Tyrosine-protein kinase ABL1 (Homo sapiens, UniProt P00519); assay: Inhibition of recombinant Abl1 catalytic domain in presence of 1 uM radiolabeled ATP; outline: as §1
Chain of Tyrosine-protein kinase ABL1 (P00519 whole entry, the tested form may be a part): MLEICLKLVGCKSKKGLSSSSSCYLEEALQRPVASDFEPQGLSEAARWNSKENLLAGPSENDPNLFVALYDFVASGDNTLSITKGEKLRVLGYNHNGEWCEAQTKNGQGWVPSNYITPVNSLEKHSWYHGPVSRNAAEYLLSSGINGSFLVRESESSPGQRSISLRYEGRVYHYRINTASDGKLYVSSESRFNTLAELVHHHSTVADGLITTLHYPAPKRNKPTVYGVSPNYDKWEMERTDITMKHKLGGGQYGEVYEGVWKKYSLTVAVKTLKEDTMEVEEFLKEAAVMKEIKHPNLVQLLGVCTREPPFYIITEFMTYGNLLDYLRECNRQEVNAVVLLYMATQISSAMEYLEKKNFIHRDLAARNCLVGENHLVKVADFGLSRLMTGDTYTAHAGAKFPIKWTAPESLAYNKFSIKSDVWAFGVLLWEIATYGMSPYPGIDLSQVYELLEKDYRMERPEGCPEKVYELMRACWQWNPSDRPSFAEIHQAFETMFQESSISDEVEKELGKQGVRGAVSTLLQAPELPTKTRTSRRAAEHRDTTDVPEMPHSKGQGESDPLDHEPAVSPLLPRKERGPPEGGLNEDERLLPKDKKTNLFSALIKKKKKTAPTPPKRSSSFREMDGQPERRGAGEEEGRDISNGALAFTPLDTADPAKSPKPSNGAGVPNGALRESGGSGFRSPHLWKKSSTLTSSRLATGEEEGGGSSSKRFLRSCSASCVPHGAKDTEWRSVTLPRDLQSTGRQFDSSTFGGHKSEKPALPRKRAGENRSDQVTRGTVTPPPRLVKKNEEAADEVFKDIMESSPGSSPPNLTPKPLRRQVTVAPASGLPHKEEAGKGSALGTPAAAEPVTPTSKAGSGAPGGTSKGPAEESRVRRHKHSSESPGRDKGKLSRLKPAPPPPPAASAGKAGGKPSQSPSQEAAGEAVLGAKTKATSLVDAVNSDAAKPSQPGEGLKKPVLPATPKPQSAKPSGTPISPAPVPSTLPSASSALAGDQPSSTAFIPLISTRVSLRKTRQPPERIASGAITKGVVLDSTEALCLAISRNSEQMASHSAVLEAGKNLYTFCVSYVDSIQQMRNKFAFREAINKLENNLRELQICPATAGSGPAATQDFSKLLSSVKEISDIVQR

Work on `Cc1ccccc1-n1c(=O)c2c(c3c(N)ncnc31)CCCC2` yielded an inhibition [1] of 48% and an IC50 [2] of 8.4 µM.
In the case of `COc1cccc(-n2c(=O)c3c(c4c(N)ncnc42)CCCC3)c1`, the inhibition [1] is reported as 75%, the IC50 [2] is reported as 5.2 µM and the IC50 [3] is reported as 9.4 µM.
Compound `COc1cccc(-n2c(=O)c3c(c4c(N)ncnc42)CC(C)(C)OC3)c1` has an inhibition [1] of 38% and an IC50 [2] of 14.3 µM.
In the case of `COc1ccccc1-n1c(=O)c2c(c3c(N)ncnc31)CCCC2`, the inhibition [1] is reported as 5%.
Work on `Cc1ccc(O)cc1-n1c(=O)c2c(c3c(N)ncnc31)CCCC2` yielded an IC50 [4] of 1.62 µM, an IC50 [5] of 0.338 µM and an IC50 [6] of 0.93 µM. The IC50 [7] was 1.38 µM, the IC50 [2] was 0.16 µM and the inhibition [8] was “inactive”. It also gave an IC50 [3] of 0.3 µM and an IC50 [9] of 0.864 µM.
Compound `COc1ccc(-n2c(=O)c3c(c4c(N)ncnc42)CCCC3)cc1` has an inhibition [1] of 37%.
`COc1ccccc1-n1c(=O)c2c(c3c(N)ncnc31)CC(C)(C)OC2` was tested, and the inhibition [1] was 0%.

From ChEMBL document CHEMBL2150975, “Discovery of a novel chemotype of tyrosine kinase inhibitors by fragment-based docking and molecular dynamics” (ACS Med Chem Lett, 2012)
